Screening results (PubChem BioAssay)
NRP1-CendR mod: modulators of CendR peptide binding to human neuropilin-1. inhibition, % at 25 µM. O14786. actives 0.85% (n = 360,000). FAM-RPARPAR peptide binding to NRP-1, fluorescence polarization;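 active means inhibition or corrected inhibition above about 18%, plus a signal ratio from 0.5 to 1.5, limit read from the data, passing the limit was not always enough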
Target sequence (O14786 whole entry, looked up): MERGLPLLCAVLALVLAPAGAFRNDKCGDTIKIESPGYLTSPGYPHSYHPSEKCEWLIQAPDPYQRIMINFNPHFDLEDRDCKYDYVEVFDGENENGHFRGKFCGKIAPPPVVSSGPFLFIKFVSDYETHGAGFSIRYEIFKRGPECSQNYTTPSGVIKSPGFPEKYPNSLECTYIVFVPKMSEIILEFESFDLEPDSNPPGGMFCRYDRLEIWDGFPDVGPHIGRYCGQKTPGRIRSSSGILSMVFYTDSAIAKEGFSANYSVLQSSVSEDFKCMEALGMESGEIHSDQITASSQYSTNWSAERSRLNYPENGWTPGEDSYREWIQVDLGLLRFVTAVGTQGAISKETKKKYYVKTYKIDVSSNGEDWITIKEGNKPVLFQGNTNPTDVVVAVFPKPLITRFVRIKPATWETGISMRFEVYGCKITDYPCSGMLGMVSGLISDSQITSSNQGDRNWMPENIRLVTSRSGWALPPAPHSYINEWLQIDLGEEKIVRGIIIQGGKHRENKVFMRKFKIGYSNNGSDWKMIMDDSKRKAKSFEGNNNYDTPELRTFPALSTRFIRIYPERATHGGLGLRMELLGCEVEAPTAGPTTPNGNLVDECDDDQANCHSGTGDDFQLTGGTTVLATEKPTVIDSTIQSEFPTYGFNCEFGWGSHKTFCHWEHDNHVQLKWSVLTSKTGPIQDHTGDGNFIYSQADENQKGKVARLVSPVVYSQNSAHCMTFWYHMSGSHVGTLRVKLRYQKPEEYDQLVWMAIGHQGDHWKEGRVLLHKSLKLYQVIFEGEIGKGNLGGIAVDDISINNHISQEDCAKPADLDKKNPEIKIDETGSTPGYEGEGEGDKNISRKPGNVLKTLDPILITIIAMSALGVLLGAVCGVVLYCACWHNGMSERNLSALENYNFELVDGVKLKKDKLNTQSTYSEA
V-ATPase pHluor: regulators of yeast V-ATPase proton transport; response, % at 10 µM; AID 504577; actives 0.37% (n = 350,000); S. cerevisiae, pHLuorin cytosolic pH fluorescence; in the data active means response mostly above about 7.3%, no sharp cut-off; inactive means mostly below about 5.4%; further: actives read high
Exocytosis inh: blocks lytic granule exocytosis | TALL-104 LAMP-1 surface exposure, flow cytometry; cells stimulated with thapsigargin and PMA | AID 651702 | inhibition, % at 10 µM | actives 0.66% (n = 360,000);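 active means inhibition above about 55%, limit read from the data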
ARFGAP1 inhibitor: inhibitors of rat ARFGAP1 | actives 0.26% (n = 360,000) | AID 651572 | Arfgap1-stimulated ARF1 GTP hydrolysis, GDP FP detection | inhibition, % at 16.5 µM;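 active means inhibition above a per-plate limit, mean inhibition of low control wells plus 3 SD, cut at about 25% in these data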
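Repeats: one replicate per compound; assay system: rat Arfgap1 catalytic domain, aa 1-136; times: enzyme reaction 120 min at 25 °C after 20 min preincubation; detection: FP of antibody-bound GDP Alexa 633 tracer, ex 620/em 688 nm; benchmarks: high control wells lacking Arfgap1, low control full reaction with DMSO; reagent: human ARF1(Δ1-17)-GTP substrate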
ASAP1 inh: blocks human ASAP1-stimulated Arf1 GTP hydrolysis; actives 0.19% (n = 360,000); inhibition, % at 16.5 µM; Q9ULH1; GDP FP detection; in the data active means inhibition above about 25%
Granule exo CP1: lytic granule exocytosis inhibition; shares compounds with Exocytosis inh; TALL-104 cells, LAMP-1 externalization, flow cytometry; stimulated with PMA plus thapsigargin; inhibition, % at 10 µM; actives 11% (n = 1,500); in the data active means inhibition above about 60%
Each line names hits and unclear results; the compound was inactive in the other large screens (follow-up assays come after a bar, where shown). The list is not random: actives were taken first. Their share in the collection is about 2.2%.

Cc1ccccc1CC1CCN(CCCNC(=O)Nc2ccccc2)CC1	Exocytosis inh 63 | Granule exo CP1 inactive
CCCc1nnn(S(=O)(=O)c2ccc([N+](=O)[O-])cc2)c1CCC	none
Cc1ccc(C2CC(c3ccc(Cl)cc3)=NNC2=O)cc1 (centres undefined)	none
CCOc1cc(OCC)cc(C(=O)N2CCC[C@@H]2C(=O)N2CCC[C@H]2C(=O)NCc2ccccc2)c1	none (no result: NRP1-CendR mod, V-ATPase pHluor, Exocytosis inh)
O=C(N/N=C/c1cc(Br)cc([N+](=O)[O-])c1O)c1ccc(NC(=O)c2ccc(F)cc2)cc1	none
Cc1ccc(C(C)C)c(OCCNCc2ccccc2)c1	Exocytosis inh 83.2 | Granule exo CP1 inactive
CCOc1ccc(-c2cc(C(=O)NCCCn3ccnc3)c3cc(Br)ccc3n2)cc1	Exocytosis inh 79 | Granule exo CP1 80
COc1ccc(S(=O)(=O)N(C)C[C@H]2Oc3ccc(NC(=O)Nc4ccc5c(c4)OCO5)cc3C(=O)N([C@H](C)CO)C[C@@H]2C)cc1	none
NC(=O)c1ccc(NC(=O)CSC(=O)c2ccccc2)cc1	none
Cc1ccsc1CN(C)C(=O)c1ccc(Oc2ccccc2)cc1	Exocytosis inh 113 | Granule exo CP1 inactive
C#CCN1CC(COCCCC)Oc2cccc(F)c2S1(=O)=O (centres undefined)	none (no result: NRP1-CendR mod, V-ATPase pHluor, Exocytosis inh)
CC(C)Nc1nc(NCCOc2ccccc2Cl)c2sc(-c3ccccc3)cc2n1	Exocytosis inh 58 (no result: V-ATPase pHluor) | Granule exo CP1 inactive
NC(=O)CC[C@H](NC(=O)c1ccc(F)cc1)C(=O)OCC(=O)NCc1ccc(F)cc1	Exocytosis inh 57 | Granule exo CP1 inactive
COC(=O)c1cn(C(=O)c2ccc(OC)cc2)c2ccccc12	Exocytosis inh 70 | Granule exo CP1 inactive
CCOc1ccccc1CN1CCN(Cc2[nH]c3ccccc3c2C)CC1CCO (centres undefined)	Exocytosis inh 67 | Granule exo CP1 inactive
Cc1ccc(C)c(N(C)S(=O)(=O)c2ccc3[nH]cc(C(=O)NCCN4CCOCC4)c(=O)c3c2)c1	none
Cc1ccc(-c2nn(-c3ccccc3)cc2CO)cc1	none
O=c1cc(-c2ccc(O)cc2)oc2c(-c3c(O)cc(O)c4c(=O)cc(-c5ccc(O)cc5)oc34)c(O)cc(O)c12	none
COc1ccc(OC)c(S(=O)(=O)Nc2cccc3c(O)cccc23)c1	none
O=C(NCC1CCCO1)c1cc(S(=O)(=O)Nc2ccc(Br)cc2)ccc1Cl (centres undefined)	Exocytosis inh 83 | Granule exo CP1 inactive
Cc1ccc(C)c(N2CCN(C(=O)c3ccc(CS(=O)Cc4cccc(Cl)c4)o3)CC2)c1 (centres undefined)	Exocytosis inh 57.7 | Granule exo CP1 inactive
O=c1[nH]c(CN2CCN(CCO)CC2)nc2ccccc12	none
Cc1cc(NC2CCCC2)n2ncc(-c3ccccc3)c2n1	none
COc1ccc([N+](=O)[O-])cc1Nc1c2ccccc2nc2ccccc12	Exocytosis inh 73 | Granule exo CP1 73
C#CCN(Cc1ccco1)C(=O)c1nnc2c3ccccc3n(S(=O)(=O)c3ccc(C)cc3)c2n1	none (no result: NRP1-CendR mod, V-ATPase pHluor, Exocytosis inh)
COc1ccc(CC(=O)N2CCN(c3ccc(F)cc3)CC2)cc1	none
CCCCc1c(-c2ccccc2OC)ncn1Cc1ccc(F)cc1F	none (no result: NRP1-CendR mod, V-ATPase pHluor, Exocytosis inh)
O=C(Nc1ccc2nc(-c3cccs3)c(-c3cccs3)nc2c1)NC1CC1	Exocytosis inh 99 | Granule exo CP1 103
N#CC1=C(N)Oc2cc(N)ccc2C1c1cccc(Br)c1 (centres undefined)	Exocytosis inh 72 | Granule exo CP1 inactive
COC(=O)c1sccc1NC(=S)Nc1ccc(F)cc1F	Exocytosis inh 60 | Granule exo CP1 inactive
Cc1cc2c(cc1C)CSC(c1c(O)ccc3ccccc13)SC2	Exocytosis inh 76 | Granule exo CP1 inactive
CN(C(=O)c1cccc(NC(=O)Cc2ccc(NC(=O)C3CCN(C(=O)C4CCC4)CC3)cc2)c1)C1CC1	none
Cc1cc(NC(C)c2ccccc2)n2ncc(-c3ccccc3)c2n1 (centres undefined)	Exocytosis inh 95 | Granule exo CP1 inactive
CCn1c(=O)c2c3c(sc2n2c(SCc4ccc(F)cc4)nnc12)CCCC3	Exocytosis inh 56.3 | Granule exo CP1 inactive
CCOC(=O)c1cc(C(=O)c2cccs2)n2ccc(C(C)=O)cc12	Exocytosis inh 97 | Granule exo CP1 inactive
COC(=O)c1cc2c(c3c4ccccc4n(S(=O)(=O)c4ccc(OC)cc4)c13)C(=O)N(C)C2	none (no result: NRP1-CendR mod, V-ATPase pHluor, Exocytosis inh)
Cc1cc(Nc2cccc(Cl)c2)c2ccccc2n1	Exocytosis inh 77.5 | Granule exo CP1 inactive
C[C@@H](c1ccccc1)N1C[C@H](COCc2ccccc2)Oc2cc(N3CC[C@@H](N(C)C)C3)ccc2S1(=O)=O	none (no result: V-ATPase pHluor)
CCOC(=O)c1nnc(-c2ccccc2)nc1Sc1ccccc1Cl	Exocytosis inh 102 | Granule exo CP1 76
Cc1onc(-c2c(F)cccc2Cl)c1C(=O)OCC(=O)Nc1cccc(S(=O)(=O)N(C)C)c1	none
COc1ccccc1CNC(=O)c1sccc1-c1ccccc1	Exocytosis inh 66 | Granule exo CP1 inactive
COc1ccccc1CCNC(=O)CCSc1nc(-c2ccco2)cc(C(F)(F)F)n1	Exocytosis inh 64 | Granule exo CP1 inactive
COc1ccc(CN(C)CC(O)COc2ccc(-c3ccccc3)cc2)cc1OC (centres undefined)	Exocytosis inh 63 | Granule exo CP1 inactive
COc1ccccc1N1C(=O)CC(Sc2n[nH]c(-c3cccc(C)c3)n2)C1=O (centres undefined)	Exocytosis inh 59.3 | Granule exo CP1 inactive
CCOc1ccc(CN(C)CC(O)COC(c2ccc(OC)cc2)c2ccc(OC)cc2)cc1 (centres undefined)	Exocytosis inh 69 | Granule exo CP1 inactive
COc1ccc(S(=O)(=O)N2CCCCCC2)cc1NC(=O)c1c2c(nc3ccccc13)CCN(Cc1ccccc1)C2	none
C=CCCC1CN(Cc2ccc(OC)cc2)S(=O)(=O)c2c(cccc2N(C)S(=O)(=O)c2ccc(C)cc2)O1 (centres undefined)	none (no result: NRP1-CendR mod, V-ATPase pHluor, Exocytosis inh)
Cc1cc(C)nc(Nc2nc(-c3ccccc3)cs2)n1	Exocytosis inh 76 | Granule exo CP1 inactive
CCN(CC)CCN(C(=O)c1cc2ccccc2cc1OC)c1nc2ccc(OC)cc2s1	Exocytosis inh 65 | Granule exo CP1 inactive
CCN(CC)c1ccc2cc(-c3nc(-c4cc5ccccc5oc4=O)cs3)c(=O)oc2c1	Exocytosis inh 81 | Granule exo CP1 inactive
Cc1ccc(CC(=O)N2CCN(S(=O)(=O)c3ccccc3)CC2)cc1C	none
COc1ccc(Oc2nc(-c3cccnc3)nc3ccccc23)cc1	Exocytosis inh 88 | Granule exo CP1 inactive
Cc1c(Cl)ccc2c(C(O)CBr)cc(-c3ccccc3)nc12 (centres undefined)	Exocytosis inh 64 | Granule exo CP1 inactive
COc1ccc(CN(C)CC(O)COC(c2ccc(OC)cc2)c2ccc(OC)cc2)cc1 (centres undefined)	none
CCCC(C)(C)C(=O)N1CCC1(C)C(=O)NS(=O)(=O)c1ccccc1Cl (centres undefined)	none (no result: V-ATPase pHluor)
